Variants at the floor of the assay were thinned out.

Drawing on the RNAGym collection of RNA variant scans (doi:10.1126/science.aae0568), this text covers yeast fitness for 167 variants.

B1: tRNA (parent)
chain: GUUCCGUUGGCGUAAUGGUAACGCGUCUCCCUCCUAAGGAGAAGACUGCGGGUUCGAGUCCCGUACGGAACG

Variants of B1 are the subject of the series. Briefly: yeast fitness relative to wild type (ratio to wild type); higher = fitter; tRNA-Arg(CCU), competitive growth, 37 C, YPD. Put shortly:
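Start and end populations of a pooled competition were compared by 100-nucleotide paired-end sequencing of gene amplicons. The Saccharomyces cerevisiae strains carried tRNA-Arg(CCU) gene variants at the native genomic locus, synthesised with a 3% per-site mutation rate at 69 sites, and competed in YPD at 37°C for 24 hours in six parallel replicates. Darwinian fitness relative to wild type was based on the change in genotype frequencies. Genotypes required ≥ 100 starting reads, and estimates < 0.5 were set to 0.5.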
In the case of A57C C60G, the yeast fitness was determined as 0.503.

On to A20U G25A G67U, for which the yeast fitness was 0.673.

On to U2A C5G G38C, for which the yeast fitness was no more than 0.5.

With A20G C27U C49U A57G, the yeast fitness was no more than 0.5.

Consider C4A A20U, for which the yeast fitness worked out at 0.707.

Turning to U32C G38C G52C, the yeast fitness was no more than 0.5.

Take A20U A37G C66A A69U: the yeast fitness is no more than 0.5.

Take U16C A40C A57G C61U: the yeast fitness was no more than 0.5.

With U3A U26C A43C A70U, the yeast fitness was no more than 0.5.

As to U2C U8A G38C C60A, the yeast fitness was no more than 0.5.

Take C4U A20G A45U C61A C62U: the yeast fitness came out at 0.546.

In the case of G12C C33U U47C G48A G58A, the yeast fitness was no more than 0.5.

As to C11G A20C C24G G58A G67C, the yeast fitness is no more than 0.5.

As to G17C C62U A65C, the yeast fitness was 0.593.

Turning to G23C G58U, the yeast fitness worked out at 0.565.

G10C C22U A70G: the yeast fitness was 0.513.

Regarding U16A G17C A43U A45C C46A C62G, the yeast fitness is no more than 0.5.

C5U A15U U54A C55U C66A: the yeast fitness is no more than 0.5.

With C34G G68U, the yeast fitness was 0.638.

Regarding G18C C33A A36C G51C, the yeast fitness is no more than 0.5.

On to C11U G56A, for which the yeast fitness came to 0.901.

As for A15U U28C, the yeast fitness was 0.772.

For U2C U3G G18A A65U, the yeast fitness is no more than 0.5.

As to U32C A45G A57U, the yeast fitness was no more than 0.5.

For the variant C34G U54G, the yeast fitness is no more than 0.5.

On to C4U C30A A37U G44C U53A, for which the yeast fitness was no more than 0.5.

For the variant A40G C55U, the yeast fitness worked out at 0.663.

Consider A20G C27G A42C C55A, for which the yeast fitness is no more than 0.5.

As for C49A A57C A69U, the yeast fitness stood at 0.528.

On to C30U A37U, for which the yeast fitness was 0.65.

With G6C U32A G41A C46U, the yeast fitness was no more than 0.5.

Consider A42G C55G, for which the yeast fitness came out at 0.669.

Regarding G6C C24A A69U, the yeast fitness is no more than 0.5.

For the variant U47A C66U, the yeast fitness was found to be 0.872.

For U16C C29G C60U, the yeast fitness worked out at 0.638.

As for C11U C27G A36G G63C C66U, the yeast fitness is no more than 0.5.

For the variant C5G U16A C29U A40U, the yeast fitness is 0.523.

On to C24A U26A C55A, for which the yeast fitness was no more than 0.5.

Consider C46G C49A G68C A69G, for which the yeast fitness was no more than 0.5.

With G10C U13A, the yeast fitness was found to be 0.549.

Consider A20U C27U U32C G52C, for which the yeast fitness is no more than 0.5.

As to G23A U47A, the yeast fitness was 0.796.

On to C11A C22G C29G U53A C55G, for which the yeast fitness is no more than 0.5.

On to C30A A65U, for which the yeast fitness worked out at 0.802.

U19G C27G: the yeast fitness was found to be 0.776.

Turning to C5G U64G C66U, the yeast fitness turned out to be 0.593.

For U19G C24G U28C, the yeast fitness was found to be 0.681.

As for U3C U16C C30G C31G A37U G56C, the yeast fitness was no more than 0.5.

Regarding C11A C27G C31A G68A, the yeast fitness was no more than 0.5.

For the variant U3A G68A, the yeast fitness amounted to 0.854.

Take C34U G44C U47G A65G: the yeast fitness was no more than 0.5.

For the variant U7A U13G C55G, the yeast fitness is no more than 0.5.

C4A A20U C29G C49G G63C: the yeast fitness is no more than 0.5.

U3C C27U C46G: the yeast fitness was 0.789.

With A36G C62G, the yeast fitness was found to be 0.905.

For C27G A45G G48A C66U, the yeast fitness was no more than 0.5.

Consider U3A A36U C55A C62U, for which the yeast fitness is no more than 0.5.

With C30A G67U, the yeast fitness turned out to be 0.671.

For the variant U8G A37U C66U, the yeast fitness was no more than 0.5.

In the case of G23A G38A G67C, the yeast fitness is no more than 0.5.

As to C5U A21U U28C C30G A70U, the yeast fitness was no more than 0.5.

For the variant U7C U26C C49U, the yeast fitness was no more than 0.5.

With C5U C46U C55A G56C, the yeast fitness was no more than 0.5.

For C4A G39C C66U, the yeast fitness was no more than 0.5.

On to U54G A57G, for which the yeast fitness worked out at 0.615.

With C34G G52C, the yeast fitness was no more than 0.5.

Consider C29G A57C C66G, for which the yeast fitness was no more than 0.5.

Consider U8C U16C, for which the yeast fitness was 0.861.

For A14U C29G A57G U59G C62G C66U, the yeast fitness is no more than 0.5.

Regarding U7C G58C C66A, the yeast fitness worked out at 0.584.

As to C22G C49G, the yeast fitness was determined as 0.664.

In the case of G25C G38C C49U A57U C66A, the yeast fitness worked out at 0.571.

For the variant G17C G23U U28A C31G, the yeast fitness turned out to be 0.655.

On to U7A G25C C27G C31U A45U U64C, for which the yeast fitness is no more than 0.5.

As for C22U G25A U32A A36C A70G, the yeast fitness was no more than 0.5.

As to U8A G44C A57U, the yeast fitness was no more than 0.5.

G25C C66G: the yeast fitness turned out to be 0.639.

Regarding C62U G63C, the yeast fitness worked out at 0.752.

Turning to U7A A20G C46G G63C G67C A69U, the yeast fitness is no more than 0.5.

Turning to G9C G48A, the yeast fitness came to 0.705.

Regarding G25U A36U G56C A65C C66U, the yeast fitness was no more than 0.5.

With A20G A40C A42U A43C G48A, the yeast fitness came to 0.562.

As for C31A G51A G58C, the yeast fitness was found to be 0.561.

As to G10C C29G A65C, the yeast fitness was no more than 0.5.

For G17C C29G G39A, the yeast fitness was no more than 0.5.

In the case of C31G C61G C62G, the yeast fitness stood at 0.514.

As to U2G U47G, the yeast fitness was found to be 0.546.

As to G12C G41C C46U, the yeast fitness amounted to 0.596.

Consider U2G G44C G58C, for which the yeast fitness was 0.647.

Regarding U3G C5U G39C U47A, the yeast fitness was found to be 0.538.

G58C A69G: the yeast fitness was found to be 0.961.

For the variant C22U G25C, the yeast fitness amounted to 0.697.

Take U3A C5G U13G C46G C62G A70U: the yeast fitness is no more than 0.5.

For C4A A40U A43U A70U, the yeast fitness was no more than 0.5.

With C29G U35G A42G C61U, the yeast fitness was no more than 0.5.

Turning to A21U G50C C66G, the yeast fitness is no more than 0.5.

For U19C C22U G25C C27G A40C, the yeast fitness came out at 0.587.

Take U7A C34U A65G C66G: the yeast fitness was no more than 0.5.

As for C24U C34A G48C, the yeast fitness came to 0.693.

Take U3A C4U U7A G12A C30G: the yeast fitness is no more than 0.5.

On to U3C C34G A57C, for which the yeast fitness was 0.715.

On to U2C C27U A36G, for which the yeast fitness was found to be 0.575.

Take C5G U28C C31G C62U: the yeast fitness is no more than 0.5.

In the case of C34G G48C G67A, the yeast fitness is no more than 0.5.

Turning to C24U U26C A70U, the yeast fitness stood at 0.678.

On to C4G G6A C24U A40U C49A, for which the yeast fitness was no more than 0.5.

As for C31G A40G C49U G50C, the yeast fitness was no more than 0.5.

Consider A14U U28A G51A, for which the yeast fitness is no more than 0.5.

On to A45U U53G G67A, for which the yeast fitness is no more than 0.5.

Take G12C C31U G50A: the yeast fitness is 0.677.

As for A20C C34A C62U, the yeast fitness was no more than 0.5.

For A21G A36G G38C C49U, the yeast fitness is no more than 0.5.

Consider U19C C27U C55G, for which the yeast fitness was determined as 0.544.

Consider C11A G18A C46U, for which the yeast fitness was found to be 0.61.

For the variant G52C A69U, the yeast fitness is 0.707.

With G17C A36G A45G, the yeast fitness is 0.505.

As for G23C C31A C62A, the yeast fitness stood at 0.527.

Turning to C4G U13A C29U A40C, the yeast fitness was no more than 0.5.

For U54G G67C, the yeast fitness is no more than 0.5.

Take C29U G38C: the yeast fitness amounted to 0.545.

Take A42U G67C: the yeast fitness is 0.69.

Regarding U8C G23A A65C, the yeast fitness turned out to be 0.571.

On to A42U G48A A65U, for which the yeast fitness stood at 0.706.

Turning to U8C C30G C31G U54C C61G, the yeast fitness was no more than 0.5.

Regarding C24U U35C, the yeast fitness came to 0.778.

For U32C C49U A65G, the yeast fitness came out at 0.778.

On to G9A C11G C24G U32A G50A C61U G63C, for which the yeast fitness is no more than 0.5.

In the case of U8G A21G G23A U64C, the yeast fitness is no more than 0.5.

As to C5G C31U C49G, the yeast fitness was 0.576.

In the case of C5G A45U G68C, the yeast fitness is no more than 0.5.

As for U8A C24A U28C G56A, the yeast fitness stood at 0.556.

As for G52C C62U, the yeast fitness is 0.559.

In the case of C11G U13G A21G, the yeast fitness was found to be 0.785.

As to A15C G39A C46U, the yeast fitness was 0.55.

In the case of G23C C30G, the yeast fitness was 0.511.

In the case of C4A G17A G18A G25A C55A, the yeast fitness is no more than 0.5.

As for U19A C31G A65U, the yeast fitness turned out to be 0.582.

For C30A C61A A65C, the yeast fitness worked out at 0.578.

For G12A C29A C60U, the yeast fitness is no more than 0.5.

A14C A37C U54C: the yeast fitness was no more than 0.5.

As for U2C C34A, the yeast fitness stood at 0.77.

For the variant C4A C31U C46A, the yeast fitness amounted to 0.726.

Turning to U16G C49U G63A, the yeast fitness was found to be 0.994.

With U13G A21G, the yeast fitness was found to be 0.895.

In the case of G25A C60A C66U, the yeast fitness was no more than 0.5.

On to A42G U47A, for which the yeast fitness was determined as 0.785.

G18C C22G C31U U59A G63A: the yeast fitness is no more than 0.5.

Consider U3G C5U A70G, for which the yeast fitness was no more than 0.5.

With C22A G23C A42G, the yeast fitness was no more than 0.5.

As for C4U C5G U28C G67C, the yeast fitness was 0.909.

As to A20C C30U G51C C55G A57U C66U, the yeast fitness was no more than 0.5.

With C5G A21G G41A G67A, the yeast fitness was no more than 0.5.

With A14G G23A A70C, the yeast fitness was no more than 0.5.

In the case of C4U C24G C30G C31U U35A A36U G44A G63C, the yeast fitness is 0.654.

For the variant C4U G9C A20G A45G C61A G67A, the yeast fitness is no more than 0.5.

As for G6A C49U G58A, the yeast fitness came to 0.654.

For the variant C5A U26A A43U A65U, the yeast fitness is no more than 0.5.

On to A20G C22G C27G C30U C31G G51C C61A A69C, for which the yeast fitness was no more than 0.5.

As for U2G U64A, the yeast fitness is 0.776.

As for G17C G18C C30G U53A U64G, the yeast fitness was no more than 0.5.

Turning to C11G A37C A42U, the yeast fitness was no more than 0.5.

Regarding C5U A65G A69G A70U, the yeast fitness is no more than 0.5.

As to G10A A36C A70U, the yeast fitness is no more than 0.5.

Turning to A15G U16A A20G A42G, the yeast fitness came to 0.577.

As to A21U U32A A70G, the yeast fitness was no more than 0.5.

In the case of U28G G38C C62G C66U, the yeast fitness is no more than 0.5.

C5U A21U C62U A70C: the yeast fitness is no more than 0.5.
